Assay results from ChEMBL document CHEMBL3526140, “Prediction of human intestinal absorption of the prodrug temocapril by in situ single-pass perfusion using rat intestine with modified hydrolase activity” (Drug Metab Dispos, 2011).

Legend:
[1] = Permeability in Wistar rat jejunum at 100 uM at pH 6.4 by in-situ single-pass perfusion method; assay type: ADME, tissue-based; conditions: other: in-situ single-pass perfusion of the jejunum, read-out: Peff (converted)
Method in brief: (§1)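 Rats fasted 18–24 h and anesthetized with intraperitoneal pentobarbital. Jejunal loop perfused at 0.2 ml/min with phosphate buffer (pH 5.4, 6.4 or 7.4) containing 100 μM drug and FD-4 (0.1 mg/ml). Vascular perfusate was Krebs–Henseleit bicarbonate buffer (pH 7.4) at 2.5 ml/min, segment kept at 37°C. Drug and metabolite measured by HPLC (UV 258 nm). Peff normalized to 10 cm intestine; mean ± S.D., n = 3–6.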

Jejunum [2] = assay: Drug uptake in Wistar rat jejunum pre-perfused with 400 uM CES inhibitor BNPP assessed as rate of drug disappearance at 100 uM at pH 6.4 by in-situ single-pass perfusion method; assay type: ADME, tissue-based; conditions: in vivo
Method in brief: (§2)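 Same in situ jejunal single-pass perfusion, with carboxylesterase blocked by pre-perfusing the lumen with 400 µM BNPP for 40 min. Then 100 µM drug in luminal phosphate buffer (pH 5.4 or 6.4) at 0.2 ml/min. Vascular Krebs–Henseleit (pH 7.4) at 2.5 ml/min. Luminal, vascular and tissue levels measured by HPLC. Rates are luminal disappearance and appearance in lumen or mesenteric vein. Mean ± S.D., n = 3.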

[3] = Drug hydrolysis in Wistar rat jejunal S9 fraction; assay type: ADME, Jejunum
Method in brief: (§3)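 Duodenal or jejunal mucosa from fasted rats homogenized in 50 mM HEPES (pH 7.4) with 1.15% KCl; S9 is the 9000 g supernatant. S9 pre-incubated 5 min at 37°C, then drug added at 10–500 µM final (1% DMSO). Run for 20 min, stopped with acetonitrile, temocaprilat formed measured by HPLC. Km and Vmax from Michaelis–Menten nonlinear fit. Inhibitor (1 mM BNPP) pre-incubated 5 min. Results as % of control.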

[4] = Drug hydrolysis in Wistar rat duodenal S9 fraction assessed as rate of hydrolysis per mg protein; assay type: ADME, Duodenum; method in brief: as §3
[5] = Drug hydrolysis in Wistar rat jejunal S9 fraction in presence of 1 mM CES inhibitor BNPP; assay type: ADME, Jejunum; method in brief: as §3
Jejunum [6] = assay: Intracellular drug level in Wistar rat jejunum pre-perfused with 400 uM CES inhibitor BNPP at 100 uM at pH 6.4 by in-situ single-pass perfusion method; assay type: ADME, tissue-based; conditions: in vivo, pH 6.4, 100 µM; method in brief: as §2
[7] = Drug hydrolysis in Wistar rat duodenal S9 fraction in presence of 1 mM CES inhibitor BNPP; assay type: ADME, Duodenum; method in brief: as §3
Jejunum [8] = assay: Intracellular drug level in Wistar rat jejunum pre-perfused with 400 uM CES inhibitor BNPP at 100 uM at pH 5.4 by in-situ single-pass perfusion method; assay type: ADME, tissue-based; conditions: in vivo, pH 5.4, 100 µM; method in brief: as §2
Jejunum [9] = assay: Apparent hydrolytic clearance in Wistar rat jejunum pre-perfused with 400 uM CES inhibitor BNPP at 100 uM at pH 6.4 by in-situ single-pass perfusion method; assay type: ADME, tissue-based; conditions: in vivo, pH 6.4, 100 µM; method in brief: as §2
Jejunum [10] = assay: Apparent absorption clearance in Wistar rat jejunum at 100 uM at pH 7.4 by in-situ single-pass perfusion method; assay type: ADME, tissue-based; conditions: in vivo, pH 7.4, 100 µM
Method in brief: (§4)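 Rats fasted 18–24 h, anesthetized with intraperitoneal pentobarbital. Isolated cannulated jejunal segment kept at 37°C in Krebs–Henseleit buffer with 3% BSA and 10 mM glucose. Vascular perfusion with Krebs–Henseleit (pH 7.4) at 2.5 ml/min. Lumen perfused at 0.2 ml/min with phosphate buffer (pH 5.4, 6.4 or 7.4) containing 100 µM drug plus FD-4. Luminal and vascular samples assayed by HPLC (UV 258 nm). Parameters normalized to 10 cm intestine. Mean ± S.D., n = 3–6.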

[11] = Drug hydrolysis in intact Wistar rat jejunal S9 fraction at 500 uM assessed per mg protein; assay type: ADME, Jejunum; conditions: s9, 500 µM
Method in brief: (§5)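 Jejunal mucosal homogenate or S9 (HEPES pH 7.4/KCl) taken from intact jejunum, or after 40 min perfusion with or without 400 µM BNPP. Protein at 400 µg/ml incubated at 37°C with 500 µM drug. Added BNPP (100 or 1000 µM) pre-incubated 5 min. Temocaprilat formed measured by HPLC and given as nmol/min/mg protein and % of control. Mean ± S.D., n = 4.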

[12] = Permeability in Wistar rat jejunum at 100 uM at pH 5.4 by in-situ single-pass perfusion method; assay type: ADME, tissue-based; conditions: other: in-situ single-pass perfusion of the jejunum, read-out: Peff (converted); method in brief: as §1
Jejunum [13] = assay: Intracellular drug level in Wistar rat jejunum at 100 uM at pH 6.4 by in-situ single-pass perfusion method; assay type: ADME, tissue-based; conditions: in vivo; method in brief: as §4
Jejunum [14] = assay: Drug degradation in Wistar rat jejunum lumen assessed as rate of drug disappearance at 100 uM by in-situ single-pass perfusion method; assay type: ADME, tissue-based; method in brief: as §4
[15] = Drug hydrolysis in Wistar rat duodenal S9 fraction; assay type: ADME, Duodenum; method in brief: as §3
Jejunum [16] = assay: Drug uptake in Wistar rat jejunum pre-perfused with 400 uM CES inhibitor BNPP assessed as rate of drug disappearance at 100 uM at pH 5.4 by in-situ single-pass perfusion method; assay type: ADME, tissue-based; conditions: in vivo, pH 5.4, 100 µM; method in brief: as §2
Jejunum [17] = assay: Drug uptake in Wistar rat jejunum pre-perfused with 400 uM CES inhibitor BNPP assessed as rate of temocaprilat disappearance at 100 uM at pH 6.4 by in-situ single-pass perfusion method; assay type: ADME, tissue-based; conditions: in vivo, pH 6.4, 100 µM; method in brief: as §2
Jejunum [18] = assay: Apparent hydrolytic clearance in Wistar rat jejunum at 100 uM at pH 5.4 by in-situ single-pass perfusion method; assay type: ADME, tissue-based; conditions: in vivo, pH 5.4, 100 µM; method in brief: as §4
Jejunum [19] = assay: Apparent absorption clearance in Wistar rat jejunum at 100 uM at pH 6.4 by in-situ single-pass perfusion method; assay type: ADME, tissue-based; conditions: in vivo; method in brief: as §4
Jejunum [20] = assay: Apparent absorption clearance in Wistar rat jejunum pre-perfused with 400 uM CES inhibitor BNPP at 100 uM at pH 5.4 by in-situ single-pass perfusion method; assay type: ADME, tissue-based; conditions: in vivo, pH 5.4, 100 µM; method in brief: as §2
Jejunum [21] = assay: Intracellular drug level in Wistar rat jejunum treated with Temocaprilat at 100 uM at pH 5.4 by in-situ single-pass perfusion method; assay type: ADME, tissue-based; conditions: in vivo, pH 5.4, 100 µM
Jejunum [22] = assay: Drug hydrolysis in intact Wistar rat jejunum mucosal homogenate at 500 uM assessed per mg protein in presence of 1000 uM CES inhibitor BNPP; assay type: ADME, tissue-based; conditions: tissue homogenate; method in brief: as §5
Jejunum [23] = assay: Drug uptake in Wistar rat jejunum pre-perfused with 400 uM CES inhibitor BNPP assessed as rate of temocaprilat appearance at 100 uM at pH 6.4 by in-situ single-pass perfusion method; assay type: ADME; conditions: in vivo, pH 6.4, 100 µM; method in brief: as §2
Jejunum [24] = assay: Drug uptake in Wistar rat jejunum mesenteric vein assessed as rate of drug appearance at 100 uM by in-situ single-pass perfusion method; assay type: ADME, tissue-based; conditions: in vivo; method in brief: as §4
Jejunum [25] = assay: Drug hydrolysis in perfused Wistar rat jejunum mucosal homogenate at 500 uM assessed per mg protein; assay type: ADME, tissue-based; conditions: tissue homogenate; method in brief: as §5
Jejunum [26] = assay: Intracellular drug level in Wistar rat jejunum at 100 uM at pH 5.4 by in-situ single-pass perfusion method; assay type: ADME, tissue-based; conditions: in vivo; method in brief: as §4
[27] = Drug hydrolysis in intact Wistar rat jejunal S9 fraction at 500 uM assessed per mg protein in presence of 100 uM CES inhibitor BNPP; assay type: ADME, Jejunum; conditions: s9, 500 µM; method in brief: as §5

For `CCOC(=O)[C@H](CCc1ccccc1)N[C@H]1CS[C@H](c2cccs2)CN(CC(=O)O)C1=O` [TEMOCAPRIL], the Papp at 100 µM [1] was 57.2 ×10⁻⁶ cm/s, the CL (Jejunum [2]) was 2.44 nmol/min and the Km [3] was 47.3 µM. The Vmax [4] was 5.2 nmol/min/mg, the Stability [5] was “Stable” and the Drug uptake (Jejunum [6]) was 15.4 nmol/g. For the same molecule, the Stability [7] was “Stable”, the Drug uptake (Jejunum [8]) was 20.6 nmol/g and the CL (Jejunum [9]) was 19.5 µL/min. For the same molecule, the “CL(app)” value (Jejunum [10]) was 1.23 µL/min, the Drug degradation [11] was 4.46 nmol/min and the Papp at 100 µM [12] was 76 ×10⁻⁶ cm/s. It also gave a Drug uptake (Jejunum [13]) of 1.83 nmol/g, a Drug degradation (Jejunum [14]) of 3.89 nmol/min and a Km [15] of 47.4 µM. For the same molecule, the CL (Jejunum [16]) was 2.98 nmol/min, the CL (Jejunum [17]) was 1.17 nmol/min and the CL (Jejunum [18]) was 34.4 µL/min. For the same molecule, the “CL(app)” value (Jejunum [19]) was 1.59 µL/min, the “CL(app)” value (Jejunum [20]) was 10.6 µL/min and the Drug uptake (Jejunum [21]) was 34.2 nmol/g. The Drug degradation (Jejunum [22]) was 1.97 nmol/min, the CL (Jejunum [23]) was 0.604 nmol/min and the Drug uptake (Jejunum [24]) was 0.147 nmol/min. For the same molecule, the Drug degradation (Jejunum [25]) was 3.96 nmol/min, the Drug uptake (Jejunum [26]) was 5.46 nmol/g and the Drug degradation [27] was 1.13 nmol/min.
